Legend:
[1] = molecular target: T1, Human immunodeficiency virus type 1 protease (Human immunodeficiency virus 1, UniProt Q72874); assay: (§1) Tested for inhibition of synthetic HIV-1 protease by using fluorometric assay
Summary of the method: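 Synthetic HIV-1 PR (SF2 isolate; C67B, C95B, Q7K, L33I mutations, B = L-α-aminobutyric acid) solubilized in 6 M Gu·HCl, refolded 60 min in phosphate pH 7.0/glycerol/BSA buffer. Continuous fluorimetric assay with 50 μM Abz-Thr-Ile-Nle-Phe(p-NO2)-Gln-Arg-NH2 in MES pH 6.5, 100 mM NaCl, 10% glycerol, I = 0.1 M, 37 °C, varying inhibitor. Ki from Dixon or Henderson plots; Km from Hanes plot.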

[2] = molecular target: T1, Human immunodeficiency virus type 1 protease; assay: as §1; remark: listed apart in the source

Compound	Ki [1] [nM]	Ki [2] [nM]
CC(C)(C)N(CC(O)C1Cc2ccc(cc2)OCCCC(=O)NC(CC(N)=O)C(=O)N1)C(=O)C1CCCCN1 (stereo not given)	12	
CC(C)CCN(C[C@@H](O)[C@@H]1Cc2ccc(cc2)OCCCCCC(=O)N[C@@H](C(C)C)C(=O)N1)S(=O)(=O)c1cccc([N+](=O)[O-])c1		145
CC[C@@H](C)[C@@H]1NC(=O)[C@@H](NC[C@@H](O)[C@H](Cc2ccccc2)NC(=O)c2cccc(C)c2)Cc2ccc(cc2)OCCCNC1=O	15	
CC(C)[C@@H]1NC(=O)CCCCCOc2ccc(cc2)C[C@@H]([C@H](O)CN(CCc2ccccc2)S(=O)(=O)c2ccc(N)cc2)NC1=O		8
COc1ccc(CCN(C[C@@H](O)[C@@H]2Cc3ccc(cc3)OCCCCCC(=O)N[C@@H](C(C)C)C(=O)N2)S(=O)(=O)c2ccc(N)cc2)cc1		3
CC(C)CCN(C[C@@H](O)[C@@H]1Cc2ccc(cc2)OCCCC(=O)N[C@@H](C(N)=O)C(=O)N1)S(=O)(=O)c1ccccc1	1	
CCC(C)N(C[C@@H](O)[C@@H]1Cc2ccc(cc2)OCCCCCC(=O)N[C@@H](C(C)C)C(=O)N1)S(=O)(=O)c1ccc(N)cc1 (stereo not given in full)		2
CCCCCCN(C[C@@H](O)[C@@H]1Cc2ccc(cc2)OCCCCCC(=O)N[C@@H](C(C)C)C(=O)N1)S(=O)(=O)c1ccc(N)cc1		14
CC(C)[C@@H]1NC(=O)CCCCCOc2ccc(cc2)C[C@@H]([C@H](O)CN(C2CCCC2)S(=O)(=O)c2ccc(N)cc2)NC1=O		3
CC[C@@H](C)[C@@H]1NC(=O)[C@@H](NC[C@@H](O)[C@H](Cc2ccccc2)NC(=O)OC(C)(C)C)Cc2ccc(cc2)OCCCNC1=O	4	
CC(C)CCN(C[C@@H](O)[C@@H]1Cc2ccc(cc2)OCCCCCC(=O)N[C@@H](C(C)C)C(=O)N1)NC(=O)NC1CCCCC1		207
CC[C@@H](C)[C@@H]1NC(=O)[C@@H](NC[C@@H](O)[C@H](Cc2ccccc2)NC(=O)[C@H](C(C)C)N2CCCC2=O)Cc2ccc(cc2)OCCCNC1=O	1	
CC[C@@H](C)[C@@H]1NC(=O)[C@@H](NC[C@@H](O)[C@H](Cc2ccccc2)NC(=O)OC2CCOC2)Cc2ccc(cc2)OCCCNC1=O (stereo not given in full)	4	
CC(C)[C@@H]1NC(=O)CCCCCOc2ccc(cc2)C[C@@H]([C@H](O)CN(CCCCCC(=O)O)S(=O)(=O)c2ccc(N)cc2)NC1=O		60
CC[C@H](C)[C@H](NC(=O)[C@@H](NC(=O)[C@@H]1CCCN1)C(C)C)C(=O)NCC(O)C1Cc2ccc(cc2)OCCCC(=O)NC(CC(N)=O)C(=O)N1 (stereo not given in full)	12	
CC(=O)Nc1ccc(S(=O)(=O)N(CCC(C)C)C[C@@H](O)[C@@H]2Cc3ccc(cc3)OCCCCCC(=O)N[C@@H](C(C)C)C(=O)N2)cc1		10
CC(C)CCN(C[C@@H](O)[C@@H]1Cc2ccc(cc2)OCCCCCC(=O)N[C@@H](C(C)C)C(=O)N1)NC(=O)NCc1ccccc1		314
CC(C)CCN(C[C@@H](O)[C@@H]1Cc2ccc(cc2)OCCCCCC(=O)N[C@@H](C(C)C)C(=O)N1)S(=O)(=O)c1ccccc1	1.6	
CC(C)CCN(C[C@@H](O)[C@@H]1Cc2ccc(cc2)OCCCCCC(=O)N[C@@H](C(C)C)C(=O)N1)S(=O)(=O)c1c(C(C)C)cc(C(C)C)cc1C(C)C		4700
CC(C)CCN(C[C@@H](O)[C@@H]1Cc2ccc(cc2)OCCCCC(=O)N[C@@H](C(C)C)C(=O)N1)S(=O)(=O)c1ccccc1	0.4	
CC[C@@H](C)[C@@H]1NC(=O)[C@@H](NC[C@@H](O)[C@H](Cc2ccccc2)NC(=O)[C@@H](NC(=O)[C@H](CC(C)C)NC(C)=O)C(C)C)Cc2ccc(cc2)OCCCNC1=O	0.6	
CC(C)CCN(C[C@@H](O)[C@@H]1Cc2ccc(cc2)OCCCCCC(=O)N[C@@H](C(C)C)C(=O)N1)S(=O)(=O)c1ccc2ccccc2c1		1
CC[C@@H](C)[C@@H]1NC(=O)[C@@H](NC[C@@H](O)[C@@H]2Cc3ccc(cc3)OCCCCC(=O)N[C@@H](C(C)C)C(=O)N2)Cc2ccc(cc2)OCCCNC1=O	5	
CC[C@@H](C)[C@@H]1NC(=O)[C@@H](NC[C@H](Cc2ccccc2)NC(=O)OC(C)(C)C)Cc2ccc(cc2)OCCCNC1=O	44	
CC(C)CCN(C[C@@H](O)[C@@H]1Cc2ccc(cc2)OCCCCCC(=O)N[C@@H](C(C)C)C(=O)N1)S(=O)(=O)c1cccc2cccnc12		295
